Laboratory results: publication PMC7947324 (Pharmacology Research & Perspectives, 2021)
“Also recorded” adds a separate entry of the source.

Key:
[1] = test system: INS‐1 (832/3) cells; experiment: Relative gene expression by qPCR in INS‐1; format: cell-based, rat; details: for Ptges expression vs. control: 2^ΔΔCt method, AA enrichment alone or 10 ng/ml IL‐1β
[2] = test system: INS‐1 (832/3) cells; experiment: Membrane phospholipid AA and EPA composition of INS‐1; format: cell-based, rat; details: 100 μM AA‐enriched medium, 48 h
[3] = test system: INS‐1 (832/3) cells; experiment: INS‐1; format: cell-based, rat; details: for effect of antagonist on the PGE2 dose–response (GSIS): 10 µM antagonist, PGE2 1 pM to 50 μM; for effect of antagonist on the sulprostone dose–response (GSIS): sulprostone 1 pM to 50 μM; for reduction of GSIS at high concentration compared with PGE2: 50–100 µM; for concentration from which the agonist reduces GSIS / effect of agonist on GSIS (dose–response): agonist alone; for effect of agonist on GSIS (dose–response): 1 pM to 50 or 100 μM, 16.7 mM glucose
Summary of the method: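 INS‐1 (832/3) cells (passage 35 or below) plated and cultured 72 h before GSIS. Agonists tested from 1 pM to 10, 50 or 100 µM, with or without 20 µM EP3 antagonist or 10 µM other EP antagonists. Insulin measured by in‐house ELISA and expressed relative to 16.7 mM glucose. N = 3–5 independent experiments, mean ± SEM, two‐way ANOVA with Holm–Sidak.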

[4] = test system: rat EP1 receptor; details: cited from earlier work
[5] = test system: rat EP3 receptor; details: cited from earlier work
[6] = test system: mouse DP2 receptor; experiment: Published agonism at mouse DP2 receptor; format: biochemical; details: from published pKi values of Table 3
[7] = test system: mouse DP2 receptor; details: ref Table 3; cited from earlier work
[8] = test system: INS‐1 (832/3) cells; details: cited from earlier work
[9] = test system: INS‐1 (832/3) cells; experiment: Total insulin content of INS‐1; format: cell-based, rat; details: 10 ng/ml, regardless of fatty acid treatment
Summary of the method: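 Cells at 70% confluence were cultured 48 h in medium with 1% fatty acid‐free BSA, with or without 100 μM AA, then 24 h with vehicle or 10 ng/ml IL‐1β. Assay groups were 1.7 mM glucose, 16.7 mM glucose, 16.7 mM + 10 nM agonist, and 16.7 mM + 20 µM EP3 antagonist. Secreted insulin was given as percent of content; content and secretion by in‐house ELISA. N = 3–4, mean ± SEM, two‐way ANOVA with Holm–Sidak.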

[10] = test system: INS‐1 (832/3) cells; experiment: PGE2 production; format: cell-based, rat; details: BSA or AA cultured cells, 10 ng/mL IL‐1β or vehicle

Molecule: CCCCC/C=C\C/C=C\C/C=C\C/C=C\CCCC(=O)O [AA, arachidonic acid]
- Ptges expression vs. control [1]: ~ 3.5 fold
- AA abundance in membrane phospholipids vs controls [2]: 4 fold
- AA:EPA ratio vs controls [2]: 25 fold

Molecule: O=C(O)CC/C=C\CC[C@H]1[C@H](N2CCOCC2)C(=O)C[C@H]1OCc1ccc(-c2ccccc2)cc1 [AH2384B]
- effect of antagonist on the PGE2 dose–response (GSIS) [3]: excluded from mediating the effect of PGE2 on GSIS
- effect of antagonist on the sulprostone dose–response (GSIS) ([3]; 10 μM antagonist): neither SC51089, AH2384B, SC19220, nor L161,982 affecting the sulprostone dose–response

Molecule: CCC#CC[C@H](C)[C@H](O)C#C[C@@H]1[C@H]2C/C(=C/COCC(=O)O)C[C@H]2C[C@H]1O [Cicaprost, cicaprost]
- reduction of GSIS at high concentration compared with PGE2 [3]: nearly reaching the maximal potency of PGE2
- concentration from which the agonist reduces GSIS [3]: 1 µM

Molecule: CC#CCC(C)[C@H](O)/C=C/[C@@H]1[C@H]2C/C(=C/CCCC(=O)O)C[C@H]2C[C@H]1O (stereo partly drawn) [Iloprost, iloprost]
- effect of agonist on GSIS (dose–response) [3]: dose‐dependently reduces GSIS; also recorded: significantly reduce INS‐1 cell GSIS
- agonist type at rat EP1 receptor [4]: only a partial agonist
- agonist type at rat EP3 receptor [5]: full agonist

Molecule: COc1ccc2c(c1)c(CC(=O)O)c(C)n2C(=O)c1ccc(Cl)cc1 [Indomethacin, indomethacin]
- effect of agonist on GSIS (dose–response) [3]: no significant effect
- effect of agonist on GSIS (dose–response) ([3]; listed as indomethacin): no effect on GSIS

Molecule: CCCCc1nn(-c2ccccc2C(F)(F)F)c(=O)n1Cc1ccc(-c2ccccc2S(=O)(=O)NC(=O)c2sccc2C)cc1 [L161,982]
- effect of antagonist on the PGE2 dose–response (GSIS) [3]: excluded from mediating the effect of PGE2 on GSIS
- effect of antagonist on the sulprostone dose–response (GSIS) ([3]; 10 μM antagonist): neither SC51089, AH2384B, SC19220, nor L161,982 affecting the sulprostone dose–response

Molecule: COc1ccc(Br)cc1S(=O)(=O)NC(=O)/C=C/c1ccccc1Cc1ccc2ccccc2c1 [L798,106]
- effect of antagonist on GSIS reduced by PGD2, PGF2α, cicaprost or U‐46619 ([3]; 20 μM L798,106): fully restores INS‐1 (832/3) GSIS
- increase in GSIS vs. 16.7 mM glucose alone ([3]; 20 µM, AA enrichment and 10 ng/ml IL‐1β pretreatment): ~ 30%
- effect of antagonist alone on GSIS ([3]; 20 µM, no IL‐1β treatment, control and AA‐enriched cells): no potentiating effect; also recorded: unaffected
- increase of the IC50 for PGE2 (reduction of GSIS) by antagonist ([3]; PGE2 1 pM to 10 μM with and without 20 μM L798,106): over 100 fold

Molecule: CCCCC[C@H](O)/C=C/[C@H]1C(=O)C[C@H](O)[C@@H]1C/C=C\CCCC(=O)O [PGD2]
- reduction of GSIS at high concentration compared with PGE2 [3]: nearly reaching the maximal potency of PGE2
- concentration from which the agonist reduces GSIS [3]: 1 µM

Molecule: CCCCC[C@H](O)/C=C/[C@H]1[C@H](O)CC(=O)[C@@H]1C/C=C\CCCC(=O)O [PGE2]
- potentiation of GSIS ([3]; 10 nM, AA‐enriched cells pretreated with IL‐1β): approximately twofold
- effect on GSIS ([3]; 10 nM, IL‐1β‐treated control (BSA) cells): no further inhibitory effect
- effect on GSIS ([3]; 10 nM, cells without IL‐1β, with or without AA enrichment): blunts INS‐1 (832/3) GSIS regardless of AA enrichment
- effect of agonist on GSIS (dose–response) [3]: reduces INS‐1 (832/3) GSIS in a dose‐dependent manner; also recorded: significantly reduce INS‐1 cell GSIS
- maximal reduction in GSIS ([3]; maximal potency): ~ 60%
- reduced potency at DP2 as compared to EP3 [6]: ~ 3000 fold
- agonist type at mouse DP2 receptor [7]: full agonist

Molecule: CC/C=C\C[C@H](O)/C=C/[C@H]1[C@H](O)CC(=O)[C@@H]1C/C=C\CCCC(=O)O [PGE3]
- effect on INS‐1 cell GSIS [8]: significantly reduce INS‐1 cell GSIS

Molecule: CCCCC[C@H](O)/C=C/[C@H]1[C@H](O)CC(=O)[C@@H]1CCCCCCC(=O)O [PGE 1]
- effect on INS‐1 cell GSIS [8]: significantly reduce INS‐1 cell GSIS

Molecule: CCCCC[C@H](O)/C=C/[C@@H]1[C@@H](C/C=C\CCCC(=O)O)[C@@H](O)C[C@H]1O [PGF2α]
- reduction of GSIS at high concentration compared with PGE2 [3]: nearly reaching the maximal potency of PGE2
- concentration from which the agonist reduces GSIS [3]: 1 µM

Molecule: CC(=O)NNC(=O)N1Cc2ccccc2Oc2ccc(Cl)cc21 [SC19220]
- effect of antagonist on the PGE2 dose–response (GSIS) [3]: neither of two EP1 antagonists, SC19220 or SC51089, affect the PGE2 dose–response
- effect of antagonist on the sulprostone dose–response (GSIS) ([3]; 10 μM antagonist): neither SC51089, AH2384B, SC19220, nor L161,982 affecting the sulprostone dose–response

Molecule: CS(=O)(=O)NC(=O)CCC/C=C\C[C@H]1C(=O)C[C@@H](O)[C@@H]1/C=C/[C@@H](O)COc1ccccc1 [Sulprostone, sulprostone]
- effect of agonist on GSIS (dose–response) [3]: nearly identical results as with PGE2; also recorded: significantly reduce INS‐1 cell GSIS

Molecule: IL‐1β: Interleukin‐1β, cytokine used at 10 ng/ml to mimic the diabetic state and induce PGE2 production
- Ptger1 expression ([1]; 10 ng/ml IL‐1β): unaffected
- Ptger3 expression upregulation ([1]; 10 ng/ml IL‐1β): ~ 6 fold
- Ptger4 expression upregulation ([1]; 10 ng/ml IL‐1β): ~ 10 fold
- Ptges2 expression induction ([1]; 10 ng/ml IL‐1β): ~ 2 fold
- Ptges3 expression induction ([1]; 10 ng/ml IL‐1β): ~ 2.5 fold
- Ptgs1 expression induction ([1]; 10 ng/ml IL‐1β): 2–4 fold
- Ptgs2 expression induction ([1]; 10 ng/ml IL‐1β): ~ 10 fold
- Ptges expression vs. control [1]: ~ 100 fold
- reduction of insulin content [9]: ~50%
- substrate‐dependent PGE2 production [10]: only induced with IL‐1β treatment

Molecule: PF‐04418948
- effect of antagonist on the PGE2 dose–response (GSIS) [3]: no effect

Molecule: SC51089
- effect of antagonist on the PGE2 dose–response (GSIS) [3]: neither of two EP1 antagonists, SC19220 or SC51089, affect the PGE2 dose–response
- effect of antagonist on the iloprost dose–response curve (GSIS) ([3]; 10 μM antagonist, iloprost 1 pM to 100 μM): no effect
- effect of antagonist on the sulprostone dose–response (GSIS) ([3]; 10 μM antagonist): neither SC51089, AH2384B, SC19220, nor L161,982 affecting the sulprostone dose–response
